Calls of active or inactive are those of the source. The rule behind the calls is not given here.
Assays:
[1] = biological target: T1, Bile acid receptor (Homo sapiens) (UniProt Q96RI1); test: Transactivation of human FXR expressed in human HeLa cells co-expressing BSEP at 50 uM after 24 hrs by dual-glo luciferase reporter gene assay relative to GW4064; assay type: cell-based
T1 sequence (whole entry): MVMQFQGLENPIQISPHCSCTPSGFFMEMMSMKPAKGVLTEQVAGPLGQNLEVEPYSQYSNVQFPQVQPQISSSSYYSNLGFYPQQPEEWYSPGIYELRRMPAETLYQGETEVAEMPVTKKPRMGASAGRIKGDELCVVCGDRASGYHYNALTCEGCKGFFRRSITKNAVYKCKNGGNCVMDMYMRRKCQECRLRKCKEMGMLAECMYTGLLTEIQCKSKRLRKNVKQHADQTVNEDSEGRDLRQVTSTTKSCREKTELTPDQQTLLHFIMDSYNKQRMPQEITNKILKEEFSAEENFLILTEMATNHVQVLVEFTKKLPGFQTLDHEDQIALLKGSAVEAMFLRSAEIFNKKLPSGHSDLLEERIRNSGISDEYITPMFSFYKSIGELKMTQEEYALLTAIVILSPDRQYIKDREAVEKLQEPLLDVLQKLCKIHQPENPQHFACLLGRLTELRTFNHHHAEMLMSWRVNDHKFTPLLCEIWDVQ
In short: (§1)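 HeLa cells in DMEM/10% FCS at 37 °C, 5% CO2; switched to 0.5% charcoal-stripped FCS before calcium phosphate co-transfection with pcDNA3-hFXR, pSG5-hRXR, BSEP promoter–firefly luciferase reporter and pRL-SV40 renilla. Compound in 0.1% DMSO, phenol red-free medium, 24 h.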

Bile acid receptor [2] = biological target: T2, Bile acid receptor (Homo sapiens, UniProt Q96RI1); test: Transactivation of human FXR expressed in human HeLa cells co-expressing BSEP after 24 hrs by dual-glo luciferase reporter gene assay; assay type: cell-based; in short: as §1
T2 sequence (Q96RI1 whole entry): T1 sequence (whole entry)

[3] = Aqueous solubility of compound at 5 mg after 24 hrs by HPLC analysis; assay type: physicochemical
[4] = biological target: T3, Bifunctional epoxide hydrolase 2 (Homo sapiens, UniProt P34913); test: Inhibition of recombinant human sEH using PHOME as substrate preincubated for 30 mins followed by substrate addition measured for 30 mins by fluorescence photometric method; details: read-out: IC50
T3 sequence (P34913 whole entry): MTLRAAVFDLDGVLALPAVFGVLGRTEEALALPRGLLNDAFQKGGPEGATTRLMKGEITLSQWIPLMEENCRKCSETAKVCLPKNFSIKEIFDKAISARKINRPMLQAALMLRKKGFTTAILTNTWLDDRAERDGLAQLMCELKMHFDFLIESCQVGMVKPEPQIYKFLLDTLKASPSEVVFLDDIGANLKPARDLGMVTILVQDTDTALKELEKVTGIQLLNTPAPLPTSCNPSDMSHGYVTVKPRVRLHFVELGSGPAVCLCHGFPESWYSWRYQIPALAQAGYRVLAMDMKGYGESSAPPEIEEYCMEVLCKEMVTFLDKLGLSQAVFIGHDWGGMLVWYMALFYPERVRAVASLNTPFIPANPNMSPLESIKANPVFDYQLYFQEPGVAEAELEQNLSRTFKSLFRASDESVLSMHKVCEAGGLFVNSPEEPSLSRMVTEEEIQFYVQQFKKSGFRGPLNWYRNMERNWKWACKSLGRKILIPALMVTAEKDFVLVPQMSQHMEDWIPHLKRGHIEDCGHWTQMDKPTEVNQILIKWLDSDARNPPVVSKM
In short: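 Recombinant human sEH in Bis-Tris buffer pH 7, 0.1 mg/mL BSA, 0.01% Triton X-100 (final), preincubated 30 min at room temperature with compound (1% DMSO final). PHOME added at 50 μM final; 6-methoxynaphthaldehyde fluorescence read each minute for 30 min.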

[5] = biological target: T4, Bifunctional epoxide hydrolase 2 (Homo sapiens) (UniProt P34913); test: Inhibition of sEH in primary human monocytes-derived macrophages assessed as reduction in LPS-stimulated IL-12p70 release at 10 uM after 16 hrs by cytometric bead array method; assay type: cell-based
T4 sequence (whole entry): T3 sequence (P34913 whole entry)
In short: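 Blood monocytes isolated by dextran sedimentation and Nycoprep gradient, adherence-selected 1 h, differentiated with GM-CSF 10 ng/mL for 7 days plus IFNγ 10 ng/mL for last 48 h. Stimulated with LPS 100 ng/mL plus compound for 16 h; supernatant IL-10 and IL-12p70 measured by cytometric bead array flow cytometry.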

[6] = biological target: T4, Bifunctional epoxide hydrolase 2 (Homo sapiens); test: Inhibition of sEH in human HepG2 cells assessed as NF-kappaB mRNA expression at 10 uM after 8 to 16 hrs by SYBR green based qRT-PCR analysis relative to DMSO control; assay type: cell-based
[7] = biological target: T4, Bifunctional epoxide hydrolase 2 (Homo sapiens); test: Inhibition of sEH in human HuT-78 cells assessed as reduction in Pam3CSK4-stimulated TNFalpha release preincubated for 24 hrs followed by Pam3CSK4 addition measured after 18 hrs by ELISA; assay type: cell-based
In short: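 HuT-78 cells in RPMI 1640 with 10% heat-inactivated FCS, 2.0 × 10^6 cells/well, exposed to compound (0.1% DMSO) for 24 h; medium then replaced with fresh compound plus Pam3CSK4 20 ng/mL for 18 h; supernatant TNFα measured by ELISA (absorbance 450 nm); each concentration repeated independently at least three times.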

[8] = biological target: T4, Bifunctional epoxide hydrolase 2 (Homo sapiens); test: Inhibition of sEH in human HepG2 cells assessed as NF-kappaB mRNA expression at 1 uM after 8 to 16 hrs by SYBR green based qRT-PCR analysis relative to DMSO control; assay type: cell-based
In short: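 HepG2 cells treated with compound or 0.1% DMSO vehicle; NF-κB mRNA quantified by SYBR Green qRT-PCR, comparative ΔΔCt with GAPDH reference; expressed as % of vehicle (100%).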

[9] = biological target: T1, Bile acid receptor (Homo sapiens); test: Transactivation of FXR in human HepG2 cells assessed as FGF19 mRNA expression at 1 uM after 8 to 16 hrs by SYBR green based qRT-PCR analysis relative to DMSO control; assay type: cell-based
In short: (§2)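 HepG2 cells incubated with test compound (0.1 and 1 μM) or 0.1% DMSO for 8 or 16 h, washed in cold PBS, RNA extracted; target mRNA by SYBR Green qRT-PCR, duplicate samples, ≥4 independent experiments; comparative ΔΔCt with GAPDH reference, vehicle set as 100%.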

[10] = biological target: T1, Bile acid receptor (Homo sapiens); test: Transactivation of FXR in human HepG2 cells assessed as SHP mRNA expression at 1 uM after 8 to 16 hrs by SYBR green based qRT-PCR analysis relative to DMSO control; assay type: cell-based; in short: as §2
[11] = biological target: T4, Bifunctional epoxide hydrolase 2 (Homo sapiens); test: Inhibition of sEH in primary human monocytes-derived macrophages assessed as reduction in LPS-stimulated IL-12p70 release at 1 uM after 16 hrs by cytometric bead array method; assay type: cell-based
In short: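 Human blood monocytes isolated by dextran sedimentation/Nycoprep and adherence, differentiated to macrophages with GM-CSF 10 ng/mL for 7 days plus IFNγ 10 ng/mL for final 48 h; stimulated with LPS 100 ng/mL together with compound for 16 h; supernatant IL-12p70 measured by cytometric bead array on flow cytometer.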

[12] = biological target: T1, Bile acid receptor (Homo sapiens); test: Transactivation of FXR in human HepG2 cells assessed as BSEP mRNA expression at 1 uM after 8 to 16 hrs by SYBR green based qRT-PCR analysis relative to DMSO control; assay type: cell-based; in short: as §2
[13] = biological target: T1, Bile acid receptor (Homo sapiens); test: Transactivation of FXR in human HepG2 cells assessed as SREBP1c mRNA expression at 1 uM after 8 to 16 hrs by SYBR green based qRT-PCR analysis relative to DMSO control; assay type: cell-based; in short: as §2
Bile acid receptor [14] = biological target: T2, Bile acid receptor; test: Transactivation of FXR in human HepG2 cells assessed as CYP7A1 mRNA expression at 3 uM after 8 to 16 hrs by SYBR green based qRT-PCR analysis relative to DMSO control; assay type: ADME, cell-based
In short: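 HepG2 cells treated 8 or 16 h with compound or 0.1% DMSO, washed in cold PBS, RNA extracted; SYBR Green qRT-PCR in duplicate, ≥4 independent experiments (n = 3 for CD36/FAM3A). ΔΔCt method with GAPDH reference; expression as % of vehicle (100%). Pioglitazone 1 μM used as positive control for the PPARγ genes.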

Work on CC(C)(C)c1ccc(C(=O)NCc2ccc(NC(=O)C(F)(F)F)cc2Cl)cc1 yielded an Emax [1] of 21%, an EC50 (Bile acid receptor [2]) of 14 nM and a solubility at 24 h [3] of under 0.1 µg/mL. For the same compound, the IC50 [4] was 8.9 nM.
With O=C(Nc1ccc(I)cc1)NC1CCCCC1 the inhibition [5] was “Active” and the inhibition [6] was 22.9%.
With CC[C@H]1[C@@H](O)[C@@H]2[C@H](CC[C@]3(C)[C@@H]([C@H](C)CCC(=O)O)CC[C@@H]23)[C@@]2(C)CC[C@@H](O)C[C@@H]12 the inhibition [7] was “inactive”, the inhibition [8] was 29% and the Activity [9] was 640%. For the same compound, the Activity [10] was 416%, the inhibition [11] was “Active” and the Activity [12] was 970%. It also gave an Activity [13] of 51%.
In the case of CC(C)c1onc(-c2c(Cl)cccc2Cl)c1COc1ccc(/C=C/c2cccc(C(=O)O)c2)c(Cl)c1, the Activity (Bile acid receptor [14]) is reported as 0.03%.

From ChEMBL document CHEMBL4017509, “A Dual Modulator of Farnesoid X Receptor and Soluble Epoxide Hydrolase To Counter Nonalcoholic Steatohepatitis” (J Med Chem, 2017)
